In brackets after ≈: the same amount, converted by molar mass.
Assays:
[1] = system: mES-D3 cells and BALB/c-3T3 cells; assay: Classification of embryotoxicity by the ECVAM prediction model; design: species or system murine; conditions: prediction model from mean IC50 3T3, IC50 ES and ID50
Method in brief: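 Class (non-, weak or strong embryotoxic) comes from the ECVAM linear discriminant prediction model using mean IC50 3T3, IC50 ES and ID50. ID50 setup: 1,000 mES cells per 20 µl hanging drop without LIF for 3 days, then suspension for 2 days, then 100 EBs/well on 0.1% gelatin for 5 days. Compound is present from day 0. On day 10, α/β-MHC expression is measured by RT-PCR against GAPDH, giving the 50%-suppression concentration (mean of three repeats).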

mES-D3 cells = assay: MTT cytotoxicity assay, embryonic stem cells; assay type: cell-based, murine; conditions: Mus musculus, Embryonic stem cell, 240 h, read-out: IC50 ES
BALB/c 3T3 cells = assay: MTT cytotoxicity assay, 3T3 fibroblasts; assay type: cell-based, murine; conditions: for IC50: Mus musculus, BALB/c3T3, 240 h, read-out: IC50 3T3
mice = conditions: cited from earlier work
[2] = toxicological studies; cited from earlier work
[3] = cited from earlier work
[4] = system: mouse preimplantation embryos; conditions: in vivo; cited from earlier work

Row | Compound | Classification of the embryotoxicity [1] | Classification of the embryotoxicity according to the PM (in words) [1] | IC50 (mES-D3 cells) | IC50 (BALB/c 3T3 cells) | Oral lethal dose (mice) | Toxicity in vivo [2] | IC50 3T3 (BALB/c 3T3 cells; BALB/c 3T3 cells, 10 days of culture, MTT, mean ± standard error of the mean of three experiments) | Known in vivo embryotoxic potential [3] | Influence on development of preimplantation embryos [4]
1 | CC(C)c1cc2c(c(O)c1O)[C@@]1(C(=O)O)CCCC(C)(C)[C@@H]1CC2 [Carnosic acid] | Weak | weak embryotoxicity | 5.77 ± 1.3 µg/mL (≈ 17.4 µM) | 26.3 ± 3.86 µg/mL (≈ 79.1 µM) | 7,100 mg/kg of body weight | – | – | – | –
2 | CC1(C)S[C@@H]2[C@H](NC(=O)Cc3ccccc3)C(=O)N2[C@H]1C(=O)O [Penicillin G, penicillin G, reference compound] | None | non-embryotoxicity | 1570 ± 152 µg/mL (≈ 4690 µM) | 1160 ± 69.1 µg/mL (≈ 3470 µM) | – | – | – | – | –
3 | procyanidin | None | non-embryotoxicity | – | – | – | nontoxic and does not cause any detrimental effects in vivo | 12.100 ± 1.828 µg/mL | – | –
4 | CCCCCCCCOC(=O)c1ccccc1C(=O)OCCCCCCCC [Dioctyl phthalate, dioctyl phthalate] | Weak | weak embryotoxicity | 124 ± 24.9 µg/mL (≈ 316 µM) | 213 ± 28.2 µg/mL (≈ 547 µM) | – | – | – | – | –
5 | O=c1[nH]cc(F)c(=O)[nH]1 [5-fluorouracil, reference compound] | Strong | strong embryotoxicity | 0.08 ± 0.016 µg/mL (≈ 0.615 µM) | 0.244 ± 0.051 µg/mL (≈ 1.88 µM) | – | – | – | strong embryotoxicity | –
6 | C=CCc1ccc(O)c(OC)c1 [Eugenol, eugenol] | Strong | strong embryotoxicity | 1.93 ± 0.329 µg/mL (≈ 11.7 µM) | 9.44 ± 2.85 µg/mL (≈ 57.5 µM) | – | – | – | – | may induce a significantly increased rate of cell death and affect the development of embryo
